Env fusion inh = inhibitors of HIV Env-mediated cell fusion; HeLa-JRFL Env/CEM21 cell fusion, luciferase; inhibition, % at 12.3 µM; 360,000 tested, 1.1% active;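 active = mean replicate inhibition score of at least 50 and every replicate individually at or above 50; inconclusive = only one of the two criteria met; inactive = mean below 50 and not all replicates reaching 50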
PglD DTNB = PglD (C. jejuni) enzyme inhibition; purified PglD enzyme, DTNB colorimetric CoA detection; inhibition, % at 12.5 µM; 360,000 tested, 0.098% active; AID 602405; in the data active = inhibition above about 16%, passing the limit was not always enough; inconclusive = no clear call, values can overlap the other calls
Ecoli rRNA inh = selective bacterial rRNA inhibition in E. coli; E. coli WT GFP vs humanized-ribosome RFP mutants, fluorescence, 24 h; hits give low values; DMSO median 0, no signal -100; GFP signal change (wild-type ribosome), % (test concentration not listed); 350,000 tested, 1.6% active; AID 720706;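 active = significant combined selectivity score with lowered wild-type GFP, culture density cut under 30%, mutant RFP and density less affected; inactive = any of these conditions unmet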
FN deposition inh = fibronectin deposition inhibition; inhibition, % at 12.6 µM; AH1F fibroblasts, Alexa488-fibronectin deposition fluorescence, overnight; AID 743247; 350,000 tested, 0.086% active;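 active = mean inhibition across replicates of 30% or more, regardless of how many single replicates reach that level; inconclusive = mean under 30% yet at least half of replicates reach 30%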
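Assay system: AH1F fibroblasts assembling fluorescent fibronectin matrix; Amount: 10000 AH1F cells per well; Buffer or medium: DMEM, 2% serum; Probe or stimulus: Alexa488-fibronectin, 24 nM final in well; Doses: single compound dose, delivered by pin transfer; Incubation: 1 h adhesion, overnight exposure; Measured by: fluorescence 485/525 nm; Read-out: fibronectin deposition inhibition.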
PGC1a acetyl inh = lowers PGC1a acetylation signal in U2OS cells. inhibition, % at 15.6 µM. AlphaScreen anti-acetyl-lysine; with virally co-expressed GCN5 acetyltransferase. AID 651687. 350,000 tested, 0.17% active;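 active = every replicate shows inhibition of at least 40%; inconclusive = mean inhibition at least 40% but some replicate below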
DENV2 CPE rescue = DENV2-induced cell death inhibition; DENV2-infected cells, cytopathic effect rescue, plate reader; AID 651640; 350,000 tested, 1.7% active; CPE inhibition, % at 9.99 µM; in the data active = CPE inhibition above about 20%, passing the limit was not always enough; inconclusive = no clear call, values can overlap the other calls; tested in BHK-21 cells
Numbers stand for hits; 0 = inactive; ? = inconclusive; - = no result shown; [ ] = another dose, or the depositor's remark. Sampled rows, rich in hits. Any-hit rate of the full collection: about 3.5%.

SMILES | Env fusion inh | PglD DTNB | Ecoli rRNA inh | FN deposition inh | PGC1a acetyl inh | DENV2 CPE rescue
CCN(CC)S(=O)(=O)c1cccc(C(=O)Nc2ccc(C#N)cc2)c1 | 57.1 | 0 | - | - | - | -
Cc1ccc(-c2[nH]ncc2CNCCc2cnn(-c3ccccc3)c2)cc1C | 66.4 | 0 | 0 | 0 | 0 | 0
C[C@H](CO)N1C[C@H](C)[C@@H](CN(C)CC2CCOCC2)Oc2cc(C#C[C@@H](C)O)ccc2S1(=O)=O | 0 | 0 | 0 | 0 | 0 | 0
COc1ccc(CN2[C@H](CO)[C@H]3c4ccccc4NC[C@H]32)cc1 | - | 0 | 0 | 0 | 0 | 0
CNC[C@@H]1Oc2ccc(N(C)C)cc2CC(=O)N([C@@H](C)CO)C[C@H]1C | 0 | 0 | 0 | 0 | 0 | 0
O=C(c1cccnc1)N1CC2(C1)[C@H](c1ccccc1)[C@H](CO)N2Cc1ccncc1 | - | - | 0 | - | 0 | 0
C[C@@H]1CN([C@@H](C)CO)C(=O)c2cc(NC(=O)Nc3ccc(C(F)(F)F)cc3)ccc2O[C@@H](C)CCCCO[C@@H]1CN(C)S(=O)(=O)c1cn(C)cn1 | 0 | 0 | 0 | - | 0 | 0
C=CCN=C1NC(c2ccc(F)cc2)C(C(=O)OC)=C(C)N1C (stereo not given) | 0 | - | 0 | 0 | - | 0
N#CCSc1nnc(-c2sc3ccccc3c2Cl)o1 | 79 | - | - | - | - | -
C[C@@H]1CN([C@H](C)CO)C(=O)c2cc(N(C)C)ccc2O[C@H]1CN(C)C(=O)Nc1ccc(F)cc1 | 0 | 0 | 0 | - | 0 | 0
C[C@@H]1CCCCO[C@H](CN(C)S(=O)(=O)c2ccccc2)[C@@H](C)CN([C@H](C)CO)C(=O)c2cc(NC(=O)Nc3ccc4c(c3)OCO4)ccc2O1 | 0 | 0 | 0 | 0 | 0 | 91
Cc1ccc(-c2nn3c(C)nnc3s2)cc1NC(=O)c1ccc(-c2ccc(Cl)cc2Cl)o1 | 115 | 0 | - | 0 | 0 | -
COc1ccc(NC(=O)Nc2ccc3c(c2)CC(=O)N([C@H](C)CO)C[C@@H](C)[C@H](CN(C)Cc2ccc(Oc4ccccc4)cc2)O3)cc1 | 60[16.7 µM] | 0 | 0 | - | 0 | 0
CC(=O)N(C)C[C@@H]1OCc2ccccc2-c2c(n(C)c3ccccc23)C(=O)N([C@@H](C)CO)C[C@H]1C | - | 0 | 0 | 0 | 0 | 0
COCCCN(C(=O)C1CCCCC1)c1c(N)n(Cc2ccccc2)c(=O)[nH]c1=O | - | 0 | 0 | 0 | - | 0
CC(=O)N(C)C[C@@H]1Oc2ncc(C#CC(C)(C)O)cc2C(=O)N([C@@H](C)CO)C[C@H]1C | 0 | 0 | 0 | 0 | 0 | 20.1
CN(C)C(CNC(=O)c1cccs1)c1ccco1 (stereo not given) | 0 | 0 | 0 | 0 | 0 | 34.8
Cc1cc(/C=C(\C#N)C(=O)NCc2ccccc2)cc(C)c1O | 0 | 0 | 0 | 0 | - | 0
CN1C(=O)c2cc(NC(=O)c3ccc(Cl)cc3)ccc2OC[C@@H]2O[C@H](CC(=O)NCc3cccc(F)c3)CC[C@@H]21 | - | 0 | 0 | 0 | 0 | 0
Cc1ccc(S(=O)(=O)N[C@H]2CC[C@@H](CCNC(=O)C3CCOCC3)O[C@H]2CO)cc1 | 0 | 0 | 0 | 0 | 0 | 22
CN(C[C@H](Cc1ccccc1)N(C[C@H](c1ccccc1)N(CCc1ccccc1)N=O)N=O)N=O | 73.5 | 0 | 0 | 0 | - | 0
CCCNC(=O)N1CC2(C1)[C@H](c1ccccc1)[C@@H](CO)N2C(=O)C1CCCCC1 | - | - | 0 | 0 | 0 | 0
O=C(c1cccc([N+](=O)[O-])c1)c1cc2ccccc2o1 | 0 | - | 0 | 0 | - | 46
Cc1ccc(CNC(=O)[C@H](C)N2C(=O)N3CCc4c([nH]c5ccccc45)[C@@]3(C)C2=O)cc1 | - | 0 | 0 | - | 0 | 35
CCOc1ccccc1CN1[C@@H](c2ccc(OC)cc2)CC(C(=O)OC)(C(=O)OC)[C@H]1c1ccccc1 | 60.9 | - | 0 | - | - | 0
CC(C)NC(=O)N(C)C[C@H]1Oc2ccc(NC(=O)CCCN(C)C)cc2C(=O)N([C@H](C)CO)C[C@H]1C | - | 0 | 0 | - | 0 | 0
CC(C)CC#Cc1ccc2c(c1)O[C@@H](CN(C)Cc1cncnc1)[C@H](C)CN([C@@H](C)CO)S2(=O)=O | 0 | 0 | 0 | - | 0 | 24
S=c1[nH]nc(-c2ccncc2)n1/N=C/C=C/c1ccccc1 | 0 | - | -23.1 | 0 | 0 | 0
CC(C)NC(=O)Nc1ccc2c(c1)C(=O)N(C)C[C@H](C)[C@H](CN(C)S(C)(=O)=O)O2 | - | - | 0 | 0 | - | -
